Assay outcomes as filed in PubChem BioAssay.
Shown are actives, neighbours in structure and some others; about 1.7% of the full set was active somewhere.
RanGTP-Impb inh = disruptors of Ran-importin-beta complex formation – biochemical, FRET, CFP-Ran, YFP-importin-beta, homogeneous, primary screen | cell-free CFP-Ran/YFP-importin-beta FRET ratio | inhibition, % (concentration not given with the values) | 300,000 tested, 1.1% active | AID 2216;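 active means more than half of the replicate wells show a fall in the fluorescence ratio signal beyond about 16%, limit read from the data, passing the limit was not always enough; inconclusive means exactly half of the replicate wells pass the set limit; inactive means fewer than half of replicates pass the limit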
Runt-SMMHC FRET = blocks binding of human RUNX1 Runt domain to CBFb-SMMHC | 220,000 tested, 0.74% active | inhibition, % at 20 µM | Cerulean-Runt/Venus-CBFb-SMMHC FRET ratio 530/480, 1 h | Q01196+Q13951 | AID 1434;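 active means mean inhibition across duplicate retests at 20 µM reaching about 50%, limit read from the data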;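 further: inhibitors lower the FRET ratio by blocking Runt binding to CBFb-SMMHC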
Target sequence (Q01196 whole entry, looked up, the tested form may be a part): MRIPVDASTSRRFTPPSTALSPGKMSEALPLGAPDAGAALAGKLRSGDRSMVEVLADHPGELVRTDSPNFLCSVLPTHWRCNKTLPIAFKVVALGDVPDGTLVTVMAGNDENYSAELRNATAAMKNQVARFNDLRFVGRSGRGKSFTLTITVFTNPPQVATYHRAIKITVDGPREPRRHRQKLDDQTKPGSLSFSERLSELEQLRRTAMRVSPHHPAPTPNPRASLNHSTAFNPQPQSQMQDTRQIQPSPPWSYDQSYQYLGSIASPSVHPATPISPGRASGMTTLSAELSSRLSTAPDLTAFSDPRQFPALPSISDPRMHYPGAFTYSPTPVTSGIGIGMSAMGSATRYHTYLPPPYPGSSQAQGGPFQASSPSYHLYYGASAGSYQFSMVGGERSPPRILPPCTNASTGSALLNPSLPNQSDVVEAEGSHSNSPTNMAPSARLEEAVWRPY
Target sequence (Q13951 whole entry, looked up, the tested form may be a part): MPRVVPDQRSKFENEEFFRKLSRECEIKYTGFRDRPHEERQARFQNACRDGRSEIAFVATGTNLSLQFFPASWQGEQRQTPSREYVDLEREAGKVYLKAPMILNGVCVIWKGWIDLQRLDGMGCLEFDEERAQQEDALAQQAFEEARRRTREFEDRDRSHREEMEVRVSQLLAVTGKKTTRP
Hck Nef HTS = inhibitors of human Hck kinase activated by Nef; P08631; Recombinant Hck-YEEI plus Nef, Z-Lyte FRET kinase assay; inhibition, % at 20 µM; 220,000 tested, 0.68% active;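 active means Hck-Nef kinase inhibition above about 50%, limit read from the data; inactive means inhibition below that limit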
Runt-CBFb FRET = inhibitors of human RUNX1 Runt domain binding to CBFb | inhibition, % at 20 µM | Q01196+Q13951 | Cerulean-Runt/Venus-CBFb FRET ratio 530/480, 1 h | 220,000 tested, 0.46% active;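 active means inhibition over about 50% at 20 µM in the single-dose screen, limit read from the data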
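Assay system: Cerulean-Runt domain / Medium: Tris 50 mM pH 7.5, KCl, K2SO4, 0.01% BSA / Timing: protein complex preformed 1 h, compound exposure 1 h, room temperature, dark / Measured by: FRET, excitation 422 nm, emission at 530 and 480 nm / Evaluation: loss of energy transfer signal / Control set: 5 µM unlabeled CBFb as full-inhibition high control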
Runt-CBFb TRFRET = disrupts human RUNX1 Runt domain binding to CBFb. shares compounds with Runt-CBFb FRET. TR-FRET RUNX1 Runt domain-CBFb binding. inhibition, % at 20 µM. 480 tested, 20% active. AID 1502; in the data active means inhibition above about 40%
A number is an active result; 0 = inactive; ? = inconclusive; - = no result given.

SMILES | RanGTP-Impb inh | Runt-SMMHC FRET | Hck Nef HTS | Runt-CBFb FRET | Runt-CBFb TRFRET
CCOC(=O)C1=C(C)N(c2ccc(C)cc2)C(=O)/C1=C\c1ccc(O)c(OC)c1 | 0 | 0 | 0 | 57 | 0
COc1ccc(N/C=C2/Sc3ccccc3NC2=O)cc1 | 0 | 54 | 0 | 61 | 0
COc1ccc(-c2ccc(-c3noc(-c4ccc(OC)c(OC)c4)n3)c(OC)n2)cc1 | - | 0 | - | 0 | -
CC(C)(C)OC(=O)NCCCC[C@H](NC(=O)c1nc[nH]c1C(=O)N1CCN(c2ccccc2)CC1)C(=O)OC(C)(C)C | 0 | 0 | 0 | 0 | -
Cc1cccn2c(=O)c3cc(S(=O)(=O)c4ccc(Br)cc4)c(=N)n(C4CCCCC4)c3nc12 | 0 | - | - | - | -
O=C(O)C[C@@H]1C(=O)O[C@@H]2C(COC(=O)c3cc(O)c(O)c(O)c3)O[C@@H](OC(=O)c3cc(O)c(O)c(O)c3)[C@@H](OC(=O)c3cc(O)c(O)c4c3[C@H]1[C@H](O)C(=O)O4)[C@H]2OC(=O)c1cc(O)c(O)c(O)c1 (some centres undefined) | - | 0 | 102 | 51 | 49
O=C(CC1Sc2ccccc2NC1=O)OCc1cc(=O)oc2cc(O)ccc12 (centres undefined) | ? | - | 0 | 62 | 49
Cc1ccn2c(=O)nc(SCC(=O)N3CCC(Cc4ccccc4)CC3)nc2c1 | 0 | - | - | - | -
Cc1ccc(/C=N\Nc2cn[nH]c(=O)c2Cl)cc1 | 0 | 0 | 0 | 0 | -
O=C1Nc2ccccc2S/C1=C/NCc1ccccc1Cl | 0 | 0 | 0 | 59 | 0
C/C(=N/NC(=O)c1cc(O)c(O)c(O)c1)c1ccc([N+](=O)[O-])cc1 | 0 | 0 | 0 | 54 | 67
Cc1ccc(C(=O)n2nnc3ccccc32)cc1[N+](=O)[O-] | 0 | 0 | 0 | 89 | 0
Nc1nonc1-n1nnc(C(=O)N/N=C/c2ccoc2)c1CSc1ccc(Cl)cc1 | 0 | - | - | - | -
CCN(Cc1cc(=O)oc2cc(C)ccc12)c1ccccc1 | 0 | - | - | - | -
c1ccc(CN2CCN(C3=Nc4cccc5cccc3c45)CC2)cc1 | 0 | 0 | 0 | 0 | -
CCOC(=O)C1=C(CNCCc2ccc(Cl)cc2)NC(=O)NC1c1ccc2c(c1)OCO2 (centres undefined) | 0 | 0 | 0 | 65 | 0
CN1CCc2c(sc(NC(=O)c3ccc(C(=O)c4ccccc4)cc3)c2C(N)=O)C1 | 0 | - | - | - | -
COCCOC(=O)c1c(N)n(CCCN2CCOCC2)c2nc3ccccc3nc12 | 0 | 97 | 0 | 51 | 0
Cc1cccnc1Nc1nc(-c2ccc(O)c(O)c2)cs1 | 0 | 52 | 0 | 65 | 0
O=C(O)c1ccc(-n2c(-c3cc(-c4ccco4)[nH]n3)n[nH]c2=S)cc1 | ? | 0 | 0 | 53 | 81
COc1ccc(-c2noc(CCC(=O)N3CCC(C)CC3)n2)cc1 | 0 | 0 | 0 | 85 | 0
CC1(c2nnc(Cc3ccccc3)o2)CC(c2cccc(Cl)c2)=NO1 (centres undefined) | 0 | 0 | 0 | 0 | -
COc1ccccc1CNC(=O)COC(=O)Cc1ccc(F)cc1 | 0 | - | - | - | -
Cc1ccc2c(CN3CC(C)CC(C)C3)cc(=O)oc2c1 (centres undefined) | 0 | - | - | - | -
Cc1ccc(C2=Nc3ccccc3SC(c3cccc([N+](=O)[O-])c3)C2)cc1 (centres undefined) | 0 | 0 | 0 | 52 | 0
SMILES | RanGTP-Impb inh | Runt-SMMHC FRET | Hck Nef HTS | Runt-CBFb FRET | Runt-CBFb TRFRET
COc1cc(C2C3=C(CC(C)(C)CC3=O)Nc3c2c(=O)[nH]c(=O)n3Cc2ccccc2)ccc1O (centres undefined) | ? | 115 | 0 | 76 | 0
COC(=O)c1ccc([C@H](NC(=O)c2ccco2)[C@]2(C)C[C@H]2C2CCCCC2)cc1 | 0 | - | - | - | -
COc1cccc2cc(C(=O)N3CCN(C45CC6CC(CC(C6)C4)C5)CC3)c(=O)oc12 | 53 | 0 | 0 | 60 | 0
CCOc1ccc(NC(=O)CCCn2c(=S)[nH]c3ccsc3c2=O)cc1 | 0 | 0 | 0 | 0 | -
c1ccc(C2CC(c3cccs3)=NN2c2ccccc2)cc1 (centres undefined) | 0 | 84 | 0 | 51 | 0
NS(=O)(=O)c1ccc(N/C=C\C(=O)c2ccc3ccccc3c2)cc1 | 0 | 0 | 0 | 50 | 44
CC(c1ccccc1C(O)c1ccccc1)N(C)C (centres undefined) | 0 | 0 | 0 | 57 | 0
COc1cccc(C(c2c(N)[nH]c(=S)[nH]c2=O)c2c(N)[nH]c(=S)[nH]c2=O)c1 | 0 | 0 | 0 | 51 | 56
